In ChEMBL document CHEMBL6134774, “Novel benzenesulfonamides containing a dual triazole moiety with selective carbonic anhydrase inhibition and anticancer activity” (RSC Med Chem, 2025):

Columns and labels:
Carbonic anhydrase 12 = Carbonic anhydrase 12 (Homo sapiens, UniProt O43570); assay: Inhibition of human CA12 assessed as inhibition constant
How it was run: (§1)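 Esterase activity of the hCA isoform was followed spectrophotometrically by Verpoorte's method, as the rise in absorbance at 348 nm with p-nitrophenyl acetate as substrate. Increasing inhibitor concentrations were incubated with the substrate, from 1 mg mL−1 DMSO stocks, to derive KI. Results are means of triplicate assays ± SEM.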

Carbonic anhydrase 9 = Carbonic anhydrase 9 (Homo sapiens, UniProt Q16790); assay: Inhibition of human CA9 assessed as inhibition constant; how it was run: as §1
L929 = assay: Cytotoxicity against mouse L929 cells assessed as cell viability measured after 48 hrs by MTT assay; details: L929, 48 h
A549 = assay: Cytotoxicity against human A549 cells assessed as cell viability measured after 48 hrs by MTT assay; details: A549, 48 h
Hep 3B2 = assay: Cytotoxicity against human Hep3B cells assessed as cell viability measured after 48 hrs by MTT assay

Sequence of Carbonic anhydrase 12 (O43570 whole entry, canonical isoform): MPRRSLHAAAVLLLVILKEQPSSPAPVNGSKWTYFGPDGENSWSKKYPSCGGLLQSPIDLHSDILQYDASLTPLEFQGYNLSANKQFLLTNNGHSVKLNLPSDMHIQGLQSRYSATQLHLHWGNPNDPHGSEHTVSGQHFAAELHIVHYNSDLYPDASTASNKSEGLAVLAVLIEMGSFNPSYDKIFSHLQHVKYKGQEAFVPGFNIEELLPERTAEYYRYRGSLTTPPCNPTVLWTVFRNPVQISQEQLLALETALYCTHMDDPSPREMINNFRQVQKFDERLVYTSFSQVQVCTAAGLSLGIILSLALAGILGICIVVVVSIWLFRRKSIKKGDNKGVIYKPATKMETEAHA

CCCCCCCO/N=C(/C)c1nnn(-c2ccc(S(N)(=O)=O)cc2)c1C
Ki (Carbonic anhydrase 12): 0.117 µM
Ki (Carbonic anhydrase 9): 0.196 µM

O=c1[nH]cc(F)c(=O)[nH]1 [FLUOROURACIL]
IC50 (L929): 14 µM
IC50 (A549): 100 µM
IC50 (Hep 3B2): 60.6 µM
